For one data set, the system named is HL-60. As to the kind of experiment: Antiproliferative activity against human HL60 cells after 72 hrs by MTT assay. It is filed as functional, cell-based. The conditions noted are these: HL-60, 72 h. In short, it runs like this:
(§1)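 Cells pre-incubated 24 h at 37 °C in humidified 5% CO2, then exposed to compounds for 72 h. MTT (5 mg/mL) was added for 4 h, formazan was dissolved in DMSO, and OD was read at 570 nm. Vehicle control was 0.1% DMSO. IC50 was calculated from inhibition ratios as the mean ± SD of three independent experiments.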

The subject of a further data set is L02. Kind of data set: Antiproliferative activity against human LO2 cells after 72 hrs by MTT assay. It is filed as cell-based. Particulars: L02, 72 h. The method, boiled down:
as §1

The nature of data set [1]: Selectivity index, ratio of IC50 for human LO2 cells to IC50 for human Bel7402 cells. The class given is toxicity. The conditions noted are these: LO2 cells versus Bel7402 cells, read-out: Ratio IC50. The method, boiled down:
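Selectivity index = IC50(L-O2)/IC50(Bel-7402), both IC50s from the 72 h MTT assay (mean of three independent experiments).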

Data set [2] has as its system Bel-7402. Kind of data set: Cell cycle arrest in human Bel7402 cells assessed as accumulation at G2/M phase at 0.125 uM after 72 hrs by propidium iodide staining-based flow cytometric method (reference value: 23.71%). The class given is functional.
Data set [3] relates to Bel-7402. Kind of data set: Cell cycle arrest in human Bel7402 cells assessed as accumulation at G1 phase at 0.25 uM after 72 hrs by propidium iodide staining-based flow cytometric method (reference value: 39.28%). The class given is functional.
Data set [4] has as its system Bel-7402. Kind of data set: Cell cycle arrest in human Bel7402 cells assessed as accumulation at S phase at 0.5 uM after 72 hrs by propidium iodide staining-based flow cytometric method (reference value: 37.02%). It is filed as functional.
The test system of data set [5] is Bel-7402. Kind of data set: Cell cycle arrest in human Bel7402 cells assessed as accumulation at G1 phase after 72 hrs by propidium iodide staining-based flow cytometric method. It is filed as functional.
Data set [6] concerns Bel-7402. Kind of data set: Induction of apoptosis in human Bel7402 cells assessed as cell shrinkage at 0.125 to 0.25 uM after 48 hrs by Hoechst 33258 staining based fluorescent microscopic method. The class given is functional. In short, it runs like this: (§2)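 Bel-7402 cells were seeded and grown 24 h, treated at 0.125, 0.25 and 0.5 µM for 48 h, then harvested by mild trypsinization and washed in PBS. They were stained with Hoechst 33258 for 15 min at room temperature in the dark and examined by fluorescence microscopy with a DAPI filter. Untreated cells served as control.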

In data set [7] the test system is Bel-7402. Kind of data set: Induction of apoptosis in human Bel7402 cells assessed as rupture of cell membrane at 0.5 uM after 48 hrs by Hoechst 33258 staining based fluorescent microscopic method. It is filed as functional. In short, it runs like this:
as §2

Data set [8] deals with Bel-7402. Kind of data set: Induction of apoptosis in human Bel7402 cells assessed as nuclear fragmentation at 0.5 uM after 48 hrs by Hoechst 33258 staining based fluorescent microscopic method. The class given is functional, cell-based. In short, it runs like this:
as §2

The subject of data set [9] is Bel-7402. Kind of data set: Induction of apoptosis in human Bel7402 cells after 72 hrs by Annexin V-FITC/propidium iodide staining based flow cytometry. It is filed as functional, cell-based.
In data set [10] the test system is Bel-7402. As to the kind of experiment: Induction of apoptosis in human Bel7402 cells assessed as late apoptotic cells at 0.125 uM after 72 hrs by Annexin V-FITC/propidium iodide staining based flow cytometry (reference value: 2.82%). The class given is functional.
Data set [11] deals with Bel-7402. As to the kind of experiment: Induction of apoptosis in human Bel7402 cells assessed as viable cells at 0.125 uM after 72 hrs by Annexin V-FITC/propidium iodide staining based flow cytometry (reference value: 82.48%). It is filed as functional. Particulars: Bel-7402, 72 h, read-out: Activity.
Data set [12] concerns Bel-7402. As to the kind of experiment: Induction of apoptosis in human Bel7402 cells assessed as late apoptotic cells at 0.25 uM after 72 hrs by Annexin V-FITC/propidium iodide staining based flow cytometry (reference value: 2.82%). The class given is functional.
For data set [13], the system named is Bel-7402. As to the kind of experiment: Upregulation of caspase-9 level in human Bel7402 cells at 0.125 to 0.5 uM after 72 hrs by Western blot analysis. It is filed as functional, cell-based. In short, it runs like this:
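Bel-7402 cells were treated for 72 h at the indicated concentrations (0.125–0.5 µM) and lysed. Lysates were cleared at 14,000 g for 10 min at 4 °C, and 25 µg protein per lane was run on 10% SDS-PAGE and transferred to nitrocellulose. Membranes were blocked in 5% milk, probed overnight at 4 °C with monoclonal antibodies, and detected by ECL. Densitometry was normalized to GAPDH.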

For data set [14], the system named is Bel-7402. Kind of data set: Induction of mitochondrial membrane depolarization in human Bel7402 cells assessed as cell with intact mitochondrial membrane potential at 0.125 uM after 24 to 48 hrs by JC-1 staining based flow cytometric analysis (reference value: 98.83%). It is filed as functional.
For data set [15], the system named is Bel-7402. Kind of data set: Induction of mitochondrial membrane depolarization in human Bel7402 cells assessed as cell with intact mitochondrial membrane potential at 0.5 uM after 24 to 48 hrs by JC-1 staining based flow cytometric analysis (reference value: 98.83%). It is filed as functional.

The source made the active and inactive calls. The rule behind the calls is not given here.

Turning to `C[C@H]1CCC/C=C/[C@@H]2C[C@H](O)C[C@H]2[C@H](OC(=O)c2ccc(N(CCCl)CCCl)cc2)/C=C/C(=O)O1`, the IC50 in the data set with HL-60 was determined as 4.48 µM; in the data set on L02, 9.74 µM. For the same molecule, the selectivity ratio in data set [1] stood at 38.9. Further, the Activity is 19.92% with Bel-7402 [2]; 54.26% in the data set with Bel-7402 [3]; 30.14% with Bel-7402 [4]; “Dose-dependent effect” in the data set with Bel-7402 [5]; “Dose-dependent effect” with Bel-7402 [9]; 5.47% in the data set on Bel-7402 [10]. The Activity in the data set on Bel-7402 [12] amounted to 11.26%; in the data set with Bel-7402 [14] it was 83.63%; in the data set on Bel-7402 [15], 56.15%. Further, the result in the data set on Bel-7402 [6], in the data set on Bel-7402 [7], in the data set with Bel-7402 [8] and with Bel-7402 [13] was Active. Further, in the data set on Bel-7402 [11], the viability at 0.125 µM amounted to 80.6%.

(Values after ChEMBL document CHEMBL4196069 (Eur J Med Chem, 2018).)
